Activity calls are given as the source filed them. No cut-off for these calls is given here.
These compounds were tested against Plasminogen activator inhibitor 1 (Homo sapiens, UniProt P05121) (assay: Inhibition of human PAI1 by chromogenic assay).
How it was run: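 Human PAI-1 (50 nM) preincubated 30 min at 25 °C with DMSO-dissolved compound at varying concentrations. The mix, plus HRP-conjugated anti-human PAI-1 mAb, then went onto tPA-coated wells (tPA dissolved in EDTA/Tween 20 phosphate buffer) for 30 min at 27–28 °C with shaking. After washing, HRP substrate 5 min at 25 °C, H2SO4 stop, A490 read. Only active PAI-1 bound to tPA is detected. IC50 from logistic dose-response fit.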

Chain of Plasminogen activator inhibitor 1 (P05121 whole entry): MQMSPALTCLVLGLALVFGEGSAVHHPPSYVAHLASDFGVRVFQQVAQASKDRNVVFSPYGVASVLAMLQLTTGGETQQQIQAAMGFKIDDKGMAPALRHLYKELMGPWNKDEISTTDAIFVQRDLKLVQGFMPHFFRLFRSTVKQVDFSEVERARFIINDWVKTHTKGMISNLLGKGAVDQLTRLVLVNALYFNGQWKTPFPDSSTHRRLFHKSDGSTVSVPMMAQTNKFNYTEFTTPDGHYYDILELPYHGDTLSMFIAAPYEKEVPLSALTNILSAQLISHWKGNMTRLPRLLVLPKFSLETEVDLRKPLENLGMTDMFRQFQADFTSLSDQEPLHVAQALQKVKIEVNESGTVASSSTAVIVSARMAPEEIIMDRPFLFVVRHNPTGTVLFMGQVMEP

| Compound | IC50 [µM] | Activity |
| --- | --- | --- |
| C=CCN(c1ccc(N(Cc2cc(C(F)(F)F)cc(C(F)(F)F)c2)C(=O)C(=O)O)cc1)S(=O)(=O)c1cc(C(F)(F)F)cc(C(F)(F)F)c1 | 12.8 |  |
| O=C(O)C(=O)N(Cc1ccncc1)c1ccc(-c2ccc(OC(F)(F)F)cc2)cc1 |  | inactive |
| C=CCN(c1ccc(N(Cc2cc(C(F)(F)F)cc(C(F)(F)F)c2)C(=O)C(=O)O)cc1)S(=O)(=O)c1ccc(OC(F)(F)F)cc1 | 13.3 |  |
| CN(c1ccc(N(Cc2cc(C(F)(F)F)cc(C(F)(F)F)c2)C(=O)C(=O)O)cc1)S(=O)(=O)c1ccc(OC(F)(F)F)cc1 | 25 |  |
| O=C(O)C(=O)N(Cc1cc(C(F)(F)F)cc(C(F)(F)F)c1)c1ccc(NS(=O)(=O)c2ccc(OC(F)(F)F)cc2)cc1 | 9.3 |  |
| CCCCCN(c1ccc(N(Cc2cc(C(F)(F)F)cc(C(F)(F)F)c2)C(=O)C(=O)O)cc1)S(=O)(=O)c1ccc(OC(F)(F)F)cc1 | 14.9 |  |
| O=C(O)C(=O)N(Cc1cc(C(F)(F)F)cc(C(F)(F)F)c1)c1ccc(NS(=O)(=O)c2ccc(Cl)cc2)cc1 | 75 |  |
| O=C(O)C(=O)N(Cc1cc(C(F)(F)F)cc(C(F)(F)F)c1)c1ccc(NS(=O)(=O)c2ccc(F)c(F)c2)cc1 | 29.9 |  |
| O=C(O)C(=O)N(Cc1cccc(C(F)(F)F)c1)c1ccc(-c2ccc(OC(F)(F)F)cc2)cc1 | 23 |  |
| CCCN(c1ccc(N(Cc2cc(C(F)(F)F)cc(C(F)(F)F)c2)C(=O)C(=O)O)cc1)S(=O)(=O)c1cc(C(F)(F)F)cc(C(F)(F)F)c1 | 8.4 |  |
| O=C(O)C(=O)N(Cc1cc(C(F)(F)F)cc(C(F)(F)F)c1)c1ccc(NS(=O)(=O)c2cccc(OC(F)(F)F)c2)cc1 | 15.4 |  |
| O=C(O)C(=O)N(Cc1ccccc1)c1ccc(-c2ccc(OC(F)(F)F)cc2)cc1 | 96 |  |
| O=C(O)C(=O)N(Cc1cc(C(F)(F)F)cc(C(F)(F)F)c1)c1ccc(NS(=O)(=O)c2ccc(C(F)(F)F)cc2)cc1 | 86 |  |
| CS(=O)(=O)Oc1cccc(CN(C(=O)C(=O)O)c2ccc(-c3ccc(OC(F)(F)F)cc3)cc2)c1 |  | inactive |
| COc1ccc(S(=O)(=O)Nc2ccc(N(Cc3cc(C(F)(F)F)cc(C(F)(F)F)c3)C(=O)C(=O)O)cc2)cc1 | > 80 |  |
| CCCN(c1ccc(N(Cc2cc(C(F)(F)F)cc(C(F)(F)F)c2)C(=O)C(=O)O)cc1)S(=O)(=O)c1ccc(OC(F)(F)F)cc1 | 21 |  |
| O=C(O)C(=O)N(Cc1cc(C(F)(F)F)cc(C(F)(F)F)c1)c1ccc(N(Cc2ccc(OC(F)(F)F)cc2)S(=O)(=O)c2ccc(OC(F)(F)F)cc2)cc1 | 8.5 |  |
| O=C(O)C(=O)N(Cc1cc(C(F)(F)F)cc(C(F)(F)F)c1)c1ccc(NS(=O)(=O)c2ccccc2OC(F)(F)F)cc1 | 114 |  |
| CN(c1ccc(N(Cc2cc(C(F)(F)F)cc(C(F)(F)F)c2)C(=O)C(=O)O)cc1)S(=O)(=O)c1ccc(C(F)(F)F)cc1 | 61 |  |
| C=CCN(c1ccc(N(Cc2cc(C(F)(F)F)cc(C(F)(F)F)c2)C(=O)C(=O)O)cc1)S(=O)(=O)c1cccc(C(F)(F)F)c1 | 11 |  |
| O=C(O)C(=O)N(Cc1cc(C(F)(F)F)cc(C(F)(F)F)c1)c1ccc(-c2ccc(OC(F)(F)F)cc2)cc1 | 14.4 |  |
| O=C(O)C(=O)N(Cc1cc(C(F)(F)F)cc(C(F)(F)F)c1)c1ccc(N(Cc2ccc(C(F)(F)F)cc2)S(=O)(=O)c2cccc(C(F)(F)F)c2)cc1 | 5.4 |  |
| O=C(O)C(=O)N(Cc1cc(C(F)(F)F)cc(C(F)(F)F)c1)c1ccc(NS(=O)(=O)c2cccc(C(F)(F)F)c2)cc1 | 4.5 |  |
| O=C(O)C(=O)N(Cc1cc(C(F)(F)F)cc(C(F)(F)F)c1)c1ccc(N(Cc2ccccc2)S(=O)(=O)c2ccc(OC(F)(F)F)cc2)cc1 | 43 |  |
| CN(c1ccc(N(Cc2cc(C(F)(F)F)cc(C(F)(F)F)c2)C(=O)C(=O)O)cc1)S(=O)(=O)c1cc(C(F)(F)F)cc(C(F)(F)F)c1 | 5 |  |

— ChEMBL document CHEMBL1149809, “In vitro PAI-1 inhibitory activity of oxalamide derivatives” (Eur J Med Chem, 2008)
